Active and inactive are the calls of the source. The rule behind the calls is not given here.
Legend:
[1] = test system: MDA-MB-231; assay: Cytotoxicity against human MDA-MB-231 cells after 72 hrs by MTT assay; assay type: functional, cell-based; settings: MDA-MB-231, 72 h
Summary of the method: (§1)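 Cells seeded at 10^4/well, exposed 24 h later to graded concentrations (0.01–100 µM) for 72 h at 37°C; MTT 0.5 mg/ml for 2 h, formazan dissolved in DMSO, absorbance at 570 nm. […] Colon lines in DMEM, breast lines in RPMI, both with 10% FCS.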

[2] = test system: MCF7; assay: Cytotoxicity against human MCF7 cells after 72 hrs by MTT assay; assay type: functional, cell-based; settings: MCF7, 72 h; summary of the method: as §1
[3] = test system: SW-620; assay: Cytotoxicity against human SW620 cells after 72 hrs by MTT assay; assay type: functional, cell-based; settings: SW-620, 72 h; summary of the method: as §1
[4] = test system: HT-29; assay: Growth inhibition of human HT-29 cells at cytotoxic IC50 level after 3 days by trypan blue dye exclusion assay; assay type: functional
Summary of the method: (§2)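 HT29 cells treated 48 h after seeding, dosed daily with daily medium change over three days; drug diluted in DMSO, controls 0.1% (v/v) DMSO. Cells trypsinized, mixed 1:1 with 0.04% trypan blue, live cells counted by hematimeter. Reported as mitotic index (treated/DMSO count); triplicates from two independent experiments.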

[5] = Cytotoxicity against human HCT116 cells after 72 hrs by MTT assay; assay type: functional, cell-based; settings: HCT-116, 72 h; summary of the method: as §1
[6] = test system: HT-29; assay: Cytotoxicity against human HT-29 cells after 72 hrs by MTT assay; assay type: functional, cell-based; settings: HT-29, 72 h; summary of the method: as §1
[7] = test system: HT-29; assay: Growth inhibition of human HT-29 cells at 0.5 to 10 uM after 3 days by trypan blue dye exclusion assay; assay type: functional; summary of the method: as §2
[8] = test system: HT-29; assay: Induction of cell cycle arrest in human HT-29 cells assessed as increase in accumulation at S phase at 0.5 to 10 uM by propidium iodide staining based flow cytometry; assay type: functional
[9] = test system: HT-29; assay: Induction of cell cycle arrest in human HT-29 cells assessed as accumulation at subG1 phase at 0.5 to 10 uM by propidium iodide staining based flow cytometry; assay type: functional
[10] = test system: HT-29; assay: Growth inhibition of human HT-29 cells at 10 uM after 3 days by trypan blue dye exclusion assay; assay type: functional; settings: HT-29, 72 h, read-out: GI; summary of the method: as §2
[11] = test system: HT-29; assay: Induction of cell cycle arrest in human HT-29 cells assessed as increase in accumulation at G0/G1 phase at 0.5 to 10 uM by propidium iodide staining based flow cytometry; assay type: functional

| Structure (SMILES) | IC50 [1] [µM] | IC50 [2] [µM] | IC50 [3] [µM] | growth inhibition (GI) [4] [%] | IC50 [5] [µM] | IC50 [6] [µM] | growth inhibition (GI) [7] [%] | Activity [8] | Activity [9] | inhibition of growth at 10 µM [10] [%] | Activity [11] |
| --- | --- | --- | --- | --- | --- | --- | --- | --- | --- | --- | --- |
| O=C1N/C(=N/c2csc(-c3ccc(Cl)cc3)c2)S/C1=C\c1ccc(Cl)cc1 | 6.4 | 6.7 | 4.6 | 25 | 11.6 | 2.8 |  |  |  |  |  |
| COc1ccc(-c2cc(/N=C3/NC(=O)CS3)cs2)cc1 | > 50 | > 50 | > 50 |  | > 50 | > 50 |  |  |  |  |  |
| O=C1N/C(=N/c2nc(-c3ccc(Cl)cc3)cs2)S/C1=C\c1ccc2ccccc2c1 | 0.9 | 0.3 | 20.3 | <25 | 1.2 | 1.8 | <5 |  |  |  |  |
| CCCCCC/C=C1\S/C(=N\c2csc(-c3ccc(Cl)cc3)c2)NC1=O |  | > 50 |  |  |  | 33.5 |  |  |  |  |  |
| O=C1N/C(=N/c2csc(-c3ccc(Cl)cc3)c2)S/C1=C\c1ccc(F)cc1 |  | > 50 | 8.7 | 25 | 7.4 | 4.1 |  |  |  |  |  |
| O=C1CS/C(=N\c2nc(-c3ccc(Cl)cc3)cs2)N1 | > 50 | > 50 | > 50 |  | 23.8 | 8.9 |  |  |  |  |  |
| Cc1ccc(-c2cc(/N=C3/NC(=O)CS3)cs2)cc1 | > 50 | > 50 | > 50 |  | > 50 | > 50 |  |  |  |  |  |
| O=C1CS/C(=N\c2c[se]c(-c3ccc(Cl)cc3)c2)N1 |  | > 50 | > 50 |  |  | > 50 |  |  |  |  |  |
| O=C1CS/C(=N\c2csc(-c3ccc(Cl)cc3)c2)N1 | > 50 | > 50 | > 50 |  | > 50 | 17.1 |  |  |  |  |  |
| O=C1CS/C(=N\c2csc(-c3ccccc3)c2)N1 | > 50 | > 50 | > 50 |  | > 50 | > 50 |  |  |  |  |  |
| O=C1N/C(=N/c2csc(-c3ccc(Cl)cc3)c2)S/C1=C\c1ccc(Br)cc1 | 3.5 | 2.5 | 0.7 | 25 | 3.3 | 2 |  | Active | inactive |  |  |
| COc1ccc(N2C(=O)CS/C2=N\c2csc(-c3ccc(Cl)cc3)c2)cc1OC | 46.9 | 18.7 | > 50 |  | 49.8 | 14.1 |  |  |  |  |  |
| O=C1N/C(=N/c2csc(-c3ccc(Cl)cc3)c2)S/C1=C\c1ccc2ccccc2c1 | 1.8 | 1.2 | > 50 | 50 | 3 | 3.7 |  |  |  |  |  |
| O=C1CS/C(=N\c2csc(-c3ccc(Cl)cc3)c2)N1c1ccccc1 |  | > 50 |  |  |  | 41.4 |  |  |  |  |  |
| Cc1ccc(/C=C2\S/C(=N\c3nc(-c4ccc(Cl)cc4)cs3)NC2=O)cc1 | 0.8 | 0.4 | 0.89 | <25 | 0.5 | 0.5 |  |  |  | 40 |  |
| Cc1ccc(N2C(=O)CS/C2=N\c2csc(-c3ccc(Cl)cc3)c2)cc1 |  | > 50 | > 50 |  |  | 28.9 |  |  |  |  |  |
| O=C1N/C(=N/c2csc(-c3ccc(Cl)cc3)c2)S/C1=C\c1ccccn1 | 10.9 | 30.2 | > 50 | 40 | 21.6 | 11.5 |  | Active | inactive |  |  |
| O=C1N/C(=N/c2nc(-c3ccc(Cl)cc3)cs2)S/C1=C\c1ccc(F)cc1 | > 50 | > 50 | > 50 |  | 7.5 | 2.9 |  |  |  |  |  |
| COc1cccc(N2C(=O)CS/C2=N\c2csc(-c3cccc4ccccc34)c2)c1 |  | > 50 |  |  |  | > 50 |  |  |  |  |  |
| COc1ccc(-c2cc(/N=C3\SCC(=O)N3c3cccc(OC)c3)cs2)cc1 | 2.7 | 1.9 | 3.5 | 50 | 2.7 | 11.7 |  |  | inactive |  | Active |
| O=C1CS/C(=N\c2csc(-c3ccc(Cl)cc3)c2)N1c1cccc2ccccc12 |  | > 50 | 19.5 |  |  | > 50 |  |  |  |  |  |
| O=C1N/C(=N/c2csc(-c3ccc(Cl)cc3)c2)S/C1=C\c1ccccc1 | 18 | > 50 | > 50 |  | 11.2 | 10.5 |  | Active | inactive |  |  |
| COc1cccc(N2C(=O)CS/C2=N\c2csc(-c3ccc(Cl)cc3)c2)c1 | > 50 | > 50 | 33 |  | > 50 | 24.6 |  |  |  |  |  |
| COc1cccc(N2C(=O)CS/C2=N\c2csc(-c3ccccc3)c2)c1 |  |  |  |  |  | 38.3 |  |  |  |  |  |
| O=C1N/C(=N/c2csc(-c3ccc(Cl)cc3)c2)S/C1=C\c1ccc(O)cc1 |  | > 50 |  |  |  | > 50 |  |  |  |  |  |
| COc1cccc(N2C(=O)CS/C2=N\c2csc(-c3ccc(C)cc3)c2)c1 | > 50 | > 50 | > 50 |  | 41 | > 50 |  |  |  |  |  |
| O=C1CS/C(=N\c2csc(-c3ccc(Cl)cc3)c2)N1c1ccc(Cl)cc1 |  | > 50 | > 50 |  |  | 36.6 |  |  |  |  |  |
| CC(C)(C)c1cc(/N=C2/NC(=O)CS2)cs1 | > 50 | > 50 | > 50 |  | > 50 | > 50 |  |  |  |  |  |
| O=C1CS/C(=N\c2csc(-c3cccc4ccccc34)c2)N1 | > 50 | > 50 | > 50 |  | > 50 | > 50 |  |  |  |  |  |
| CN(C)c1ccc(N2C(=O)CS/C2=N\c2csc(-c3ccc(Cl)cc3)c2)cc1 |  | > 50 |  |  |  | 29.2 |  |  |  |  |  |

Reference: ChEMBL document CHEMBL3414496, “Synthesis and biological evaluation of novel 2-heteroarylimino-1,3-thiazolidin-4-ones as potential anti-tumor agents” (Eur J Med Chem, 2015)
